# RanGTP-Imp inh: inhibitors of RanGTP-importin-beta interaction, primary screen, biochemical, FRET, CFP-Ran, YFP-importin-beta, homogeneous; cell-free CFP-Ran/YFP-importin-beta FRET ratio; inhibition, % (test concentration not listed); 300,000 compounds, 1.1% hits;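 active = more than half of the replicate wells show a fall in the fluorescence ratio signal beyond about 16%, limit read from the data, passing the limit was not always enough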;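 note: 0% = DMSO wells and 100% = Ran loaded with GDP instead of GTP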
# Tb hexokinase: Trypanosoma brucei hexokinase 1 inhibitors, primary screen, biochemical, G6PDH-coupled NADH absorbance, MLSCN library; hexokinase 1 [Trypanosoma brucei]; recombinant TbHK1, G6PDH-coupled NADH A340; inhibition, % at 10 µM; 220,000 compounds, 0.11% hits;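 active = inhibition of 50% or more in the single-dose primary screen; inactive = inhibition below 50%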
# p97 inhibitor: inhibitors of human p97 ATPase, primary screen, biochemical. AID 1481, 2009. recombinant p97 ATPase, Kinase-Glo ATP luminescence, 3 h. Transitional endoplasmic reticulum ATPase (Homo sapiens), P55072. 220,000 compounds, 0.42% hits. inhibition, % at 8 µM; in the data active = inhibition above about 15%;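 note: 0% = DMSO vehicle and 100% = wells lacking enzyme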
# Target sequence (P55072 whole entry, looked up): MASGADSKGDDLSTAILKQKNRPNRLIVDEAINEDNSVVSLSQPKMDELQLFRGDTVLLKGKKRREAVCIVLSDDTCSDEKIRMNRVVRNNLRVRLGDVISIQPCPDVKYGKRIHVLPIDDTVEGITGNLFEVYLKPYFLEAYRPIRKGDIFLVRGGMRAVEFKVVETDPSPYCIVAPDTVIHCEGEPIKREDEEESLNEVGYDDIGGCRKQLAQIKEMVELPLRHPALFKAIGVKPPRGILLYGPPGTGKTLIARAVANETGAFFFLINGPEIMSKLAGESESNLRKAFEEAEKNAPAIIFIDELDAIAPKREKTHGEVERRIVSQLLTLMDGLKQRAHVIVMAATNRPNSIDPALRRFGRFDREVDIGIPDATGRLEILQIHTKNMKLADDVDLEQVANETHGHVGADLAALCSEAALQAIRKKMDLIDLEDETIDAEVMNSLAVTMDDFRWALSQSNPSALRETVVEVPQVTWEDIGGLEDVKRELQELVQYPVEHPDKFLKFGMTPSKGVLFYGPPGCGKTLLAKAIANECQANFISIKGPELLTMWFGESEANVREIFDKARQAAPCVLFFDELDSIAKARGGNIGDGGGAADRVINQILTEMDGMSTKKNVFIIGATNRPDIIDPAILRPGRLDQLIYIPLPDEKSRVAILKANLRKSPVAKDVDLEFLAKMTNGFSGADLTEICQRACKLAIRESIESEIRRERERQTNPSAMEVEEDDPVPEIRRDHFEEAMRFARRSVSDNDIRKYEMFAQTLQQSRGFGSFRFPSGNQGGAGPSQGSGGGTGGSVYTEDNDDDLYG
# Runt-SMMHC FRET: inhibitors of RUNX1 Runt–CBFb-SMMHC binding, primary screen, biochemical, FRET, Cerulean-Runt, Venus-CBFb-SMMHC, uHTS | AID 1434, 2008 | inhibition, % at 20 µM | Cerulean-Runt/Venus-CBFb-SMMHC FRET ratio 530/480, 1 h | 220,000 compounds, 0.74% hits;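 active = mean inhibition across duplicate retests at 20 µM reaching about 50%, limit read from the data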;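 note: 0% = DMSO wells and 100% = wells with excess untagged CBFb-SMMHC; inhibitors lower the FRET ratio by blocking Runt binding to CBFb-SMMHC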
# Hck-Nef inh: inhibitors of Nef-activated human Hck kinase, primary screen, biochemical, Z-Lyte FRET, 384-well, Hck-YEEI | Tyrosine-protein kinase HCK (Homo sapiens), P08631 | Recombinant Hck-YEEI plus Nef, Z-Lyte FRET kinase assay | inhibition, % at 20 µM | 220,000 compounds, 0.68% hits | AID 463187, 2010;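 active = Hck-Nef kinase inhibition above about 50%, limit read from the data; inactive = inhibition below that limit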;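 note: 0% = DMSO with Hck plus Nef and 100% = Hck alone without Nef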
# Runt-CBFb FRET: inhibitors of RUNX1 Runt–CBFb binding, primary screen, biochemical, FRET, Cerulean-Runt, Venus-CBFb, uHTS; Cerulean-Runt/Venus-CBFb FRET ratio 530/480, 1 h; AID 1496, 2009; 220,000 compounds, 0.46% hits; Runt-related transcription factor 1 (Homo sapiens) + Core-binding factor subunit beta …; inhibition, % at 20 µM;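 active = inhibition over about 50% at 20 µM in the single-dose screen, limit read from the data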;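 note: 0% = DMSO wells and 100% = excess unlabeled CBFb competitor control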
#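 Measured by: fluorescence energy transfer, 422 nm excitation, 530/480 nm emission; Assay system: Cerulean-Runt domain; Medium: Tris pH 7.5 buffer with BSA; Measure: loss of energy transfer signal; Controls: 5 µM unlabeled CBFb as full-inhibition high control; Incubation: protein complex preformed 1 h, compound exposure 1 h, room temperature, dark.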
# p97 inh conf: p97 ATPase inhibitors, retest, confirmation, biochemical; AID 1517, 2009; recombinant p97 ATPase, Kinase-Glo ATP luminescence; 760 compounds, 44% hits; shares compounds with p97 inhibitor; inhibition, % at 8 µM;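 active = percent inhibition of p97 ATPase above a set limit, the primary screen's mean plus 3 SD, cut at about 15% in these data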;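 note: 0% = DMSO wells and 100% = wells lacking p97 protein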
# YIC counter: YIC intramolecular FRET probe signal interference, dose response, counter-screen for RanGTP-importin-beta inhibitor project, biochemical, fluorescence FRET; shares compounds with RanGTP-Imp inh; Purified YIC probe, intramolecular FRET ratio YFP/CFP; IC50, µM; 1,000 compounds, 40% hits; AID 435026, 2010;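 active = fitted half-maximal inhibitory concentration no more than tenfold above the top dose tested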
# Hck Nef conf: retest of Hck:Nef kinase inhibitor hits, confirmation, biochemical, Z-Lyte FRET, 384-well, p-Tyr peptide counterscreen. shares compounds with Hck-Nef inh. Recombinant Hck-YEEI:Nef, Z-Lyte FRET kinase assay. calls only at 10 µM. 1,300 compounds, 28% hits. AID 463188, 2010;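 active = average inhibition of at least 50%, with Z-scores no higher than 3 in both the phospho-tyrosine peptide and fluorescence counterscreens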
# * marks the source's active call; other numbers are inactive results; i = inactive; u = inconclusive; x = no result shown; + = active, no number. An excerpt weighted towards active compounds, which were near 2.1% of everything screened.
SMILES,RanGTP-Imp inh,Tb hexokinase,p97 inhibitor,Runt-SMMHC FRET,Hck-Nef inh,Runt-CBFb FRET,p97 inh conf,others
CCNC(=O)N1C(CC(=O)OCC)C(=O)NC2CCCCC21 (stereo unspecified),2,5,3,3,0,0,x,
COC(=O)COc1ccc(=O)n(-c2ccccc2)n1,1,-12,18*,3,3,2,5,
CCOC(=O)C1=C(C)NC(=O)NC1c1cc(Br)c(O)c(OC)c1 (stereo unspecified),-1,6,-1,0,0,6,x,
CCOC(=O)Cc1csc(NC(=O)COc2ccc(C)cc2)n1,-2,-1,0,2,19,1,x,
O=C(Nc1cc(Cl)ccn1)C1(c2ccccc2)CC1(Cl)Cl (stereo unspecified),-1,-6,17*,0,6,1,25*,
Nc1cc(-c2ccncc2)c[nH]c1=O,6,-14,23*,28,1,33,5,
O=c1cc(-c2ccc(O)c(-c3c(O)cc(O)c4c(=O)cc(-c5ccc(O)cc5)oc34)c2)oc2cc(O)cc(O)c12,-1,-10,41*,-11,53*,-8,64*,Hck Nef conf=+
CCCCSc1nc2sc3c(c2c(=O)n1-c1ccccc1)CCN(C)C3,-10,x,x,x,x,x,x,
CCCCn1c(NS(=O)(=O)c2ccc(C)cc2)c(S(=O)(=O)c2ccccc2)c2nc3ccccc3nc21,14,-3,24*,39,97*,3,39*,Hck Nef conf=i
Cn1nnc2cc(C(=O)N3CCSCC3)ccc21,x,1,17*,-6,3,-2,7,
Cc1c(NC(=O)CSc2ncccn2)c(=O)n(-c2ccccc2)n1C,-2,0,7,2,-5,0,x,
Nc1ncnc2oc(-c3ccco3)c(-c3ccco3)c12,-5,-17,17*,1,71*,17,13,Hck Nef conf=+
COc1ccc(N(CC(=O)N/N=C/c2cc(Br)c(C)o2)S(=O)(=O)c2ccc(NC(C)=O)cc2)cc1,-1,-17,15*,x,23,x,7,
Cc1ccccc1C(=O)Nc1nc2c(C)csc2c(=O)s1,-1,-19,39*,16,78*,7,37*,Hck Nef conf=i
Cc1ccc(S(=O)(=O)NCCCN2CCOCC2)cc1C,9,-2,0,0,-7,-4,x,
COC(=O)c1sc(-c2ccc(Cl)cc2)cc1NC(=O)/C=C/C(=O)O,3,-49,18*,1,11,2,18*,
O=C(N/N=C/c1coc2ccccc2c1=O)c1cc(O)cc(O)c1,x,7,30*,-46,63*,-12,33*,Hck Nef conf=+
O=C1/C(=C/C=C/c2ccco2)SC(=S)N1NS(=O)(=O)c1ccccc1,x,67*,16*,6,102*,33,14,Hck Nef conf=+
COc1cc2ncnc(NCc3ccc(F)cc3)c2cc1OC,2,x,x,x,x,x,x,
Cc1ccnc(N2CCCC(C(=O)Nc3cccc(C)c3C)C2)n1 (stereo unspecified),1,x,x,x,x,x,x,
COc1cccc2c(=O)c3ccoc3n(C)c12,2,-23,-1,-2,20,0,x,
COc1ccc(-c2cc(=O)n(CCC#N)[nH]2)cc1,0,22,25*,-4,3,-1,2,
CC1CCC2(CC1)NC(=O)N(Cc1cc(=O)n3ccsc3n1)C2=O (stereo unspecified),u,-6,9,-2,13,1,x,
CCOC(=O)c1c(N)n(CCOC(=O)c2cccs2)c2nc3ccccc3nc12,23*,-12,21*,109*,28,45,7,YIC counter=37*
O=C(NCCc1ccc(F)cc1)c1cccc(NC(=O)c2ccccc2)c1,-3,x,x,x,x,x,x,
SMILES,RanGTP-Imp inh,Tb hexokinase,p97 inhibitor,Runt-SMMHC FRET,Hck-Nef inh,Runt-CBFb FRET,p97 inh conf,others
Cc1c(Br)c(=O)oc2c(Br)c(O)c(O)cc12,26*,27,24*,76*,-28,55*,31*,YIC counter=11*
Cc1c(N=C2C=C(Br)C(=O)C(Br)=C2)c(=O)n(-c2ccccc2)n1C,x,2,27*,13,50*,17,8,Hck Nef conf=i
COc1cc(/C=C2\C(=O)N(CCC#N)N=C2C)ccc1OCC(=O)Nc1ccccc1,2,34,29*,-4,4,2,4,
CC1(C)Cc2c(sc3nc(C4CCCCC4)n(N)c(=O)c23)CO1,5,-5,-4,2,-4,1,x,
COC(=O)c1cc(=O)nc2sc(-c3cccs3)nn12,-1,-25,3,-1,1,0,x,
CCOC(=O)c1csc(NC(=O)CC2CCCC2)n1,1,4,-1,1,16,0,x,
CCOC(=O)c1sc(NC(=O)c2cc3c(C)nn(-c4ccccc4)c3s2)nc1C,x,x,x,1,x,-2,x,
CC(C)c1ccc(NC(=O)C(c2ccccc2)N2CC(=O)Nc3ccccc32)cc1 (stereo unspecified),2,-12,15*,-3,-4,2,6,
O=C(NNc1c2ccccc2nc2ccccc12)c1ccc(O)cc1O,38*,-10,35*,48,0,13,38*,YIC counter=>50
O=C(CN1C(=O)/C(=C2\SC(=S)N(C3CCS(=O)(=O)C3)C2=O)c2ccccc21)Nc1ccc(F)cc1 (stereo unspecified),-3,12,4,0,48,13,x,
CCOC(=O)CC(NC(=O)C1c2ccccc2Oc2ccccc21)c1ccccc1Cl (stereo unspecified),-2,-4,-6,1,3,2,x,
CCn1nc(C)cc1C(=O)N1CCCC(CCC(=O)NCc2ccccc2F)C1 (stereo unspecified),5,-15,0,1,-3,-1,x,
